The record followed here is ChEMBL document CHEMBL1149267, “The design and enzyme-bound crystal structure of indoline based peptidomimetic inhibitors of hepatitis C virus NS3 protease” (J Med Chem, 2004).

Structures are written as SMILES.

The target in assay [1] is NS3 (Hepatitis C virus, UniProt A3EZJ3). The experiment in a line: Inhibition of HCV NS3 protease. Set-up: species or system Hepacivirus hominis. In outline: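 IC50 taken after a 30 min preincubation of enzyme with inhibitor. Each value is the mean of 2 independent measurements, with standard deviations within 35% of the mean.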
NS3, sequence (A3EZJ3 whole entry): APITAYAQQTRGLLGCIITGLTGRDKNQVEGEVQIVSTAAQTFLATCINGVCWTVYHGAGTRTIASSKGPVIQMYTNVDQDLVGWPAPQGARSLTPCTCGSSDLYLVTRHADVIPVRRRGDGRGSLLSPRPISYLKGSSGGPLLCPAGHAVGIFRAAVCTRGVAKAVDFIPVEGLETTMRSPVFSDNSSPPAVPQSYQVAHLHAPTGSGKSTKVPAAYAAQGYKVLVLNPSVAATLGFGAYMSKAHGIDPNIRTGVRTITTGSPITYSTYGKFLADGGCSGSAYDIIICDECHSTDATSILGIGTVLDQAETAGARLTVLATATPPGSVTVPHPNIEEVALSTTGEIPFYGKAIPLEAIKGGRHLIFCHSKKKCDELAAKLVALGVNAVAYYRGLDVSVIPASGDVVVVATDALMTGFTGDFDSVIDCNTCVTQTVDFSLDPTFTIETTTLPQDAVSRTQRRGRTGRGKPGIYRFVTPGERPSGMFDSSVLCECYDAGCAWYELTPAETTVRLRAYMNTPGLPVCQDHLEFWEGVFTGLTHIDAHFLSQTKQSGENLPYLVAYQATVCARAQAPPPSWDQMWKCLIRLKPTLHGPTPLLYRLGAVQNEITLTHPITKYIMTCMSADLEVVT
Assay [2] deals with NS3 (Hepatitis C virus) (UniProt A3EZJ3). Nature of the assay: Inhibition of HCV NS3 protease at 100 uM. The settings on record: Hepacivirus hominis.
NS3 (Hepatitis C virus), sequence (A3EZJ3 as listed by the source): as the sequence (A3EZJ3 whole entry) above

The term IC50 denotes the concentration needed to halve the response being measured. A lower IC50 goes with higher potency. In assay [1], `CC(C)C[C@H](NC(=O)C1(Cc2ccc(Cl)s2)Cc2ccccc2N1)C(=O)NC(CC(F)F)C(=O)C(=O)O` (stereo partly specified) displayed an IC50 of 3.7 µM.

For `CC(C)C[C@H](NC(=O)C1(C2CCCCC2)Cc2ccccc2N1)C(=O)NC(CC(F)F)C(=O)C(=O)O` (single isomer, unassigned; diastereomer 1), in assay [1], it took 69 µM to reach half-maximal inhibition (IC50).

Take `CC(C)C[C@H](NC(=O)C1(CC2CCC2)Cc2ccccc2N1)C(=O)NC(CC(F)F)C(=O)C(=O)O` (single isomer, unassigned; diastereomer 1): in assay [1], the IC50 came to 34 µM.

`CC(C)C[C@H](NC(=O)C1(Cc2ccsc2C(=O)O)Cc2ccccc2N1)C(=O)NC(CC(F)F)C(=O)C(=O)O` (single isomer, unassigned; diastereomer 1): the IC50 in assay [1] is 0.7 µM.

As a reminder, the inhibition is the drop in the measured response relative to a control, in per cent. Higher therefore signals strong suppression. As to `CC(C)C[C@H](NC(=O)C1Cc2ccccc2N1)C(=O)NC(CC(F)F)C(=O)C(=O)O` (single isomer, unassigned; diastereomer 1), the inhibition in assay [2] was less than 50%.

For `CC(C)C[C@H](NC(=O)C1Cc2ccccc2N1)C(=O)NC(CC(F)F)C(=O)C(=O)O` (single isomer, unassigned; diastereomer 2), it took 50 µM to reach half-maximal inhibition in assay [1] (IC50).

Turning to `CC(C)C[C@H](NC(=O)C1(Cc2ccsc2C(=O)O)Cc2ccccc2N1)C(=O)NC(CC(F)F)C(=O)C(=O)O` (single isomer, unassigned; diastereomer 2), the IC50 in assay [1] was 27 µM.

`CC(C)C[C@H](NC(=O)C1Cc2ccc(OCC(=O)O)cc2N1)C(=O)NC(CC(F)F)C(=O)C(=O)O` (single isomer, unassigned; diastereomer 2) had a 50% inhibitory concentration (IC50) in assay [1] of 27 µM.

In assay [2], `CC(C)C[C@H](NC(=O)C1(C2CCCCC2)Cc2ccccc2N1)C(=O)NC(CC(F)F)C(=O)C(=O)O` (single isomer, unassigned; diastereomer 2) showed an inhibition of less than 50%.

In assay [2], `CC(C)C[C@H](NC(=O)C1(CC2CCC2)Cc2ccccc2N1)C(=O)NC(CC(F)F)C(=O)C(=O)O` (single isomer, unassigned; diastereomer 2) registered an inhibition of less than 50%.

In assay [1], `CC(C)C[C@H](NC(=O)C1(Cc2ccsc2C(=O)O)Cc2ccccc2N1)C(=O)NC(CC(F)F)C(=O)C(=O)O` (single isomer, unassigned; diastereomer 3) returned an IC50 of 38 µM.

The molecule `CC(C)C[C@H](NC(=O)C1Cc2ccc(OCC(=O)O)cc2N1)C(=O)NC(CC(F)F)C(=O)C(=O)O` (single isomer, unassigned; diastereomer 3) displayed an inhibition in assay [2] of less than 50%.

On to `CC(C)C[C@H](NC(=O)C1Cc2ccccc2N1)C(=O)NC(CC(F)F)C(=O)C(=O)O` (single isomer, unassigned; diastereomer 3), for which the inhibition in assay [2] was less than 50%.

With `CC(C)C[C@H](NC(=O)C1(Cc2ccsc2C(=O)O)Cc2ccccc2N1)C(=O)NC(CC(F)F)C(=O)C(=O)O` (single isomer, unassigned; diastereomer 4), the half-maximal inhibitory concentration (IC50) in assay [1] came to 73 µM.

With `CC(C)C[C@H](NC(=O)C1Cc2ccc(OCC(=O)O)cc2N1)C(=O)NC(CC(F)F)C(=O)C(=O)O` (single isomer, unassigned; diastereomer 4), the inhibition in assay [2] was less than 50%.

As for `CC(C)C[C@H](NC(=O)C1Cc2ccc(OCC(=O)O)cc2N1)C(=O)NC(CC(F)F)C(=O)C(=O)O` (stereo in doubt; 7m), the IC50 in assay [1] is 10 µM.
